Results from publication PMC4980077 (The FEBS journal, 2016).
“Also recorded” adds a separate entry of the source. One block for each molecule: values may come before it.

Assays:
[1] = Circular dichroism of AKB peptides; type: physicochemical; settings: 0.1 M Tris pH 8.5, Jasco J-810
PKG Iα = assay: 32P phosphorylation assay with PKG Iα; type: biochemical; settings: PKG Iα 20 nM, pH 7.5; n = 3
In short: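 Substrate was His-tagged human smAKAP (wild type, or S66D with PKA-Cα) at 10 μM. It was incubated with 20 nM recombinant kinase in 50 mM MOPS pH 7.5 containing 10 mM MgCl2, 200 μM ATP and [32P]ATP. Aliquots were quenched in 30% acetic acid at 0, 5, 10 and 15 min. Results are means ± SD of 3 independent experiments.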

PKA:AKAP interaction = settings: through an allosteric effect away from the D/D domain; ref [32]; cited from earlier work
PKA-RIβ = assay: Confocal colocalization with PKA-RIβ-mKO2 in HeLa cells; type: cell-based; settings: transfected, confocal, unstimulated
In short: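 HeLa cells co-expressed GFP-tagged smAKAP (wild type, S66E or S66D) with mKO2-tagged PKA-RIα or RIβ. Cells were washed in ice-cold PBS, fixed in ice-cold 4% formaldehyde in PBS, washed twice and imaged by confocal microscopy through a 63× oil objective. Stimulated cells received calyculin A plus 8-CPT-cAMP and were imaged live.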

PKA-RIα = assay: Confocal colocalization with PKA-RIα in HeLa cells; type: cell-based; settings: transfected, confocal, PKA-RIα-mCherry

Molecule: His6-smAKAP: recombinant human His-tagged smAKAP (wt), called smAKAP-wt in the phosphorylation assay
phosphorylation by PKG Iα compared with PKA (PKG Iα): only PKA phosphorylated

Molecule: Nc1cc(Cc2ccc(O)c(N)c2)ccc1O [FMP-API-1]
inhibition of PKA binding to AKAPs (PKA:AKAP interaction): inhibit the binding of PKA to AKAPs

Molecule: smAKAP-wt-GFP: wild-type smAKAP GFP fusion expressed in transfected cells
colocalization with PKA-RIβ-mKO2 (PKA-RIβ): strong colocalization along the plasma membrane; also recorded: colocalization at the plasma membrane
colocalization with PKA-RIα (PKA-RIα): strong colocalization along the plasma membrane

The next lines start with the values.

secondary structure by CD [1]: no secondary structure
Molecule: IVILEYAHRLpSQDILCDALQQWAC [AKB-pSer66]

α-helix propensity by CD [1]: ~ 45%
Molecule: IVILEYAHRLSQDILCDALQQWAC [AKB-wt]

secondary structure by CD [1]: no secondary structure
Molecule: IVILEYAHRLEQDILCDALQQWAC [AKB-S66E]

secondary structure by CD [1]: no secondary structure
Molecule: IVILEYAHRLDQDILCDALQQWAC [AKB-S66D]
